Consider 18 compounds from ChEMBL document CHEMBL1151736, “Design, synthesis, and biological evaluation of a series of 2-hydroxyisoquinoline-1,3(2H,4H)-diones as dual inhibitors of human immunodeficiency virus type 1 integrase and the reverse transcriptase RNase H domain” (J Med Chem, 2008).

A short description of series [1]: Inhibition of HIV1 RNase H. Further details: species or system Human immunodeficiency virus 1.
In series [2] the test system is Human immunodeficiency virus 1. As to the kind of experiment: Selectivity ratio of IC50 for HIV1 RNase H to IC50 for HIV1 integrase. The essentials: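 Ratio of the RNase H IC50 to the overall-integrase IC50. For RNase H, recombinant HIV-1 RT (4.5 pmol) was preincubated with compound for 10 min at 37 °C. It then ran 10 min at 37 °C on a 3H-RNA/DNA duplex with 6 mM MgCl2 and 80 mM KCl at pH 8.0, read by TCA-precipitated radioactivity. For integrase, ELISA used 1.6 µM integrase and 7 nM biotin/digoxigenin oligos with 10 mM MgCl2, 1 h at 37 °C.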

Series [3] has as its system Human immunodeficiency virus 1. As to the kind of experiment: Antiviral activity against HIV1 3B infected in human MT4 cells assessed as inhibition virus-induced cytopathic effect by MTT assay. The series is classed as functional, organism-based. The following applies: Human immunodeficiency virus 1, 3B.
Series [4] in a line: Cytotoxicity against human MT4 cells by MTT assay. The series is classed as cell-based.
Series [5] deals with Human immunodeficiency virus type 1 reverse transcriptase (Human immunodeficiency virus 1) (UniProt Q72547). Nature of the series: Inhibition of HIV1 reverse transcriptase at 50 uM. The essentials:
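RNA-dependent DNA polymerase activity: recombinant RT preincubated 10 min at 37 °C with compound (1.0, 10.0, 50.0 µM), then 10 min at 37 °C with poly(A)-oligo(dT) 20 µg/mL, 20 µM dTTP plus [3H]dTTP, 5 mM MgCl2, 100 mM KCl, 10 mM DTT, 50 mM Tris-HCl pH 8.0; TCA-precipitated radioactivity on nitrocellulose; percent inhibition.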

The target of series [6] is T1, Human immunodeficiency virus type 1 integrase (Human immunodeficiency virus 1, UniProt Q7ZJM1).
T1 sequence (Q7ZJM1 whole entry): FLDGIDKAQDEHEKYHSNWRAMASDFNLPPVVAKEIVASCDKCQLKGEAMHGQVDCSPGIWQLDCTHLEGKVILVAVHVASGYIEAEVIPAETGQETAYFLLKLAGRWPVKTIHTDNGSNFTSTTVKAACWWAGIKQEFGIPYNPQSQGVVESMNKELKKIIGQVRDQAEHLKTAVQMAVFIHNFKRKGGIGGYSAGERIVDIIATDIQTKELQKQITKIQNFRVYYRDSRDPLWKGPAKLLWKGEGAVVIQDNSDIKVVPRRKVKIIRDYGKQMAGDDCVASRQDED
Series [7] has as its target T1, Human immunodeficiency virus type 1 integrase. This is another data set of the same source.
For series [8] the target is unchanged. The source holds these as a separate data set.

pEC50, pIC50: −log10 of the molar value.

In general, pIC50 refers to the IC50 on a negative log10 scale, so that one unit is a factor of ten. Read a low pIC50 as a high IC50. In general, pEC50 refers to the negative decadic logarithm of the EC50, by convention in mol/L. A word on the CC50: it is the concentration giving 50% cytotoxicity. Higher therefore signals better tolerance by the cells. A word on the inhibition: it is the relative decrease from the control value, in per cent. High values mean a strong effect, low ones a weak effect. In the case of `O=C1Cc2ccc(-c3ccccc3)cc2C(=O)N1O`, the pIC50 was < 4.10 in series [1] and 5.76 in series [6]. Further, in series [2], the Ratio IC50 is > 47. Further, the pEC50 in series [3] was < 4.18. In addition, the CC50 in series [4] was > 66 µM. For the same compound, the inhibition in series [5] came to 40%.
Consider `O=C1Cc2ccc(-c3ccc(O)cc3)cc2C(=O)N1O`, for which the pIC50 was 5.14 in series [1] and 5.27 in series [6]. The Ratio IC50 in series [2] is 1.3. The pEC50 in series [3] was < 3.73. Also, the 50% cytotoxic concentration (CC50) in series [4] is > 186 µM. Besides, the inhibition in series [5] worked out at 50%.
Take `O=C1Cc2ccc(I)cc2C(=O)N1O`: the pIC50 in series [1] is 4.24; in series [6], 5.91. The Ratio IC50 in series [2] is 48.3. In series [3], the negative-log EC50 (pEC50) is < 4.15. For the same compound, the half-maximal cytotoxic concentration (CC50) in series [4] was > 70 µM. Also, the inhibition in series [5] turned out to be 40%.
As for `O=C(Cc1ccc(F)cc1)Nc1ccc2c(c1)C(=O)N(O)C(=O)C2`, the pIC50 in series [1] is 4.45; in series [6], 6.89; in series [7] it was 6.12; in series [8], 7.70. Moreover, the Ratio IC50 in series [2] was 272. For the same compound, the negative-log EC50 (pEC50) in series [3] is < 3.94. In addition, in series [4], the CC50 was > 116 µM. In series [5], the inhibition is 40%.
In the case of `O=C1Cc2ccc(Br)cc2C(=O)N1O`, the negative-log IC50 (pIC50) in series [1] is < 4.02; in series [6], 6.24; in series [7], 5.85; in series [8] it was 6.05. For the same compound, the Ratio IC50 in series [2] was > 166. Further, the pEC50 in series [3] is < 4.19. Besides, the half-maximal cytotoxic concentration (CC50) in series [4] was > 64 µM. In series [5], this compound showed an inhibition of 40%.
In the case of `O=C(Nc1ccc2c(c1)C(=O)N(O)C(=O)C2)c1cccc([N+](=O)[O-])c1`, the pIC50 is 4.97 in series [1] and 5.05 in series [6]. In series [2], the Ratio IC50 was determined as 1.2. The same compound gave an inhibition in series [5] of 40%.
For the compound `O=C1Cc2ccccc2C(=O)N1O`, the pIC50 in series [1] was 5.23; in series [6] it was 5.20. In series [5], this compound had an inhibition of 40%.
As to `O=C1Cc2ccc(O)cc2C(=O)N1O`, the figures for the negative logarithm of the IC50 (pIC50) in series [1] and in series [6] were 4.43 and 5.65, respectively. The Ratio IC50 in series [2] was 17. In series [3], the negative-log EC50 (pEC50) is < 4.32. Besides, the 50% cytotoxic concentration (CC50) in series [4] was > 48 µM. In series [5], this compound returned an inhibition of 40%.
As for `O=C1Cc2ccc(Cl)cc2C(=O)N1O`, the pIC50 in series [1] is 4.54; in series [6], 6.10. Also, the Ratio IC50 in series [2] amounted to 36.1. The pEC50 in series [3] was < 4.32. In series [4], the half-maximal cytotoxic concentration (CC50) was > 48 µM. In addition, the inhibition in series [5] came out at 40%.
With `O=C(Cc1ccccc1)Nc1ccc2c(c1)C(=O)N(O)C(=O)C2`, the pIC50 in series [1] is < 4.10; in series [6], 7.05; in series [7] it was 5.11; in series [8] it was 7.00. In addition, the Ratio IC50 in series [2] was > 889. In addition, the pEC50 in series [3] is < 3.92. In addition, in series [4], the 50% cytotoxic concentration (CC50) is > 121 µM. Also, in series [5], the inhibition was found to be 40%.
`CCCCC(=O)Nc1ccc2c(c1)C(=O)N(O)C(=O)C2`: the pIC50 was < 4.10 in series [1] and 4.73 in series [6]. Moreover, in series [2], the Ratio IC50 is > 4.2. For the same compound, the negative logarithm of the EC50 (pEC50) in series [3] was < 3.60. In series [4], the CC50 is > 250 µM. Besides, the inhibition in series [5] is 40%.
For the compound `O=C1Cc2ccc(-c3ccc(C(F)(F)F)cc3)cc2C(=O)N1O`, the pIC50 in series [1] is 4.97; in series [6], 5.74. Also, in series [2], the Ratio IC50 worked out at 5.9. Also, the pEC50 in series [3] is < 4.33. The 50% cytotoxic concentration (CC50) in series [4] was > 47 µM. In series [5], this compound showed an inhibition of 40%.
On to `O=C(Nc1ccc2c(c1)C(=O)N(O)C(=O)C2)c1ccccc1`, for which the pIC50 was 5.24 in series [1] and 5.91 in series [6]. Further, the Ratio IC50 in series [2] is 4.7. The pEC50 in series [3] is 4.66. This compound also yielded a 50% cytotoxic concentration (CC50) in series [4] of 84 µM. For the same compound, the inhibition in series [5] came out at 40%.
Regarding `O=C1Cc2ccc(-c3ccc(O)c(O)c3)cc2C(=O)N1O`, the negative-log IC50 (pIC50) in series [1] is 5.18; in series [6], 6.25. Besides, the Ratio IC50 in series [2] is 11.8. The negative logarithm of the EC50 (pEC50) in series [3] was < 4.05. Moreover, the 50% cytotoxic concentration (CC50) in series [4] is > 89 µM. Also, in series [5], the inhibition was determined as 70%.
With `O=C1Cc2ccc(-c3ccc(F)cc3)cc2C(=O)N1O`, the pIC50 is 4.65 in series [1] and 5.83 in series [6]. For the same compound, in series [2], the Ratio IC50 worked out at 15.8. Moreover, the negative-log EC50 (pEC50) in series [3] is < 4.34. Besides, the half-maximal cytotoxic concentration (CC50) in series [4] is > 46 µM. This compound also registered an inhibition in series [5] of 60%.
Turning to `CC(=O)Nc1ccc2c(c1)C(=O)N(O)C(=O)C2`, the results for the negative-log IC50 (pIC50) in series [1] and in series [6] were 4.39 and 6.23, respectively. Further, the Ratio IC50 in series [2] was found to be 69. Further, in series [3], the pEC50 is 3.83. For the same compound, the half-maximal cytotoxic concentration (CC50) in series [4] was > 250 µM. The same compound had an inhibition in series [5] of 40%.
For `O=C(Nc1ccc2c(c1)C(=O)N(O)C(=O)C2)c1ccc(F)cc1`, the pIC50 in series [1] is 5.15; in series [6], 6.39. Moreover, the Ratio IC50 in series [2] is 17.3. For the same compound, the pEC50 in series [3] is < 3.92. For the same compound, the half-maximal cytotoxic concentration (CC50) in series [4] was > 120 µM. Also, the inhibition in series [5] amounted to 40%.
`O=C1Cc2ccc([N+](=O)[O-])cc2C(=O)N1O`: the pIC50 in series [1] was 4.32; in series [6] it was 5.07. Moreover, in series [2], the Ratio IC50 worked out at 5.6. Besides, in series [3], the pEC50 is < 3.69. Besides, the cytotoxic concentration (CC50) in series [4] is > 205 µM. In series [5], this compound returned an inhibition of 40%.
